According to ChEMBL document CHEMBL4513216, “Probing the Open Global Health Chemical Diversity Library for Multistage-Active Starting Points for Next-Generation Antimalarials” (ACS Infect Dis, 2020):

Test: Toxicity liver stage against HepG2, at 10uM
Format: cell-based
Set-up: test concentration 10 uM, cell line HepG2-A16-CD81EGFP
Conditions: human, HepG2-A16-CD81EGFP cells; read-out: INHIBITION
Method in brief: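 Uninfected HepG2-A16-CD81EGFP cells, 3 × 10^3 per well, 1536-well, plated on prespotted compound at 10 μM final, parasite-free screening media added to match infected plates; puromycin 10 μM positive, DMSO 0.5% negative; run in parallel with 48 h PbLuc assay at 37 °C, 5% CO2; viability by CellTiter-Glo luminescence, normalized to controls.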

Structure (SMILES)	cytotoxicity at 10 µM [%]
Cc1c(CN2CCCCC2)c(O)n(CCCO)c(=O)c1C#N	-5.03
CCc1c(C(=O)NCC2CCS(=O)(=O)C2)cnn1-c1ccc(C)cc1 (configuration not stated)	-6.69
Fc1ccc(OCc2nnc([C@H]3CCN(Cc4ccncc4)C3)o2)cc1	-1.81
CCCNC(=O)C[C@@H]1CCN(C(=O)c2cccnc2)C[C@@H]1CC	-0.171
O=C1CO[C@H]2CN(Cc3ccc(F)c(F)c3)C[C@H]2N1	-2.49
CCC(CC)C(=O)n1ccn(S(=O)(=O)c2ccc(C)cc2)c1=O	11.5
Cc1ccc(C)c(-n2ncc(C(=O)NCC3COC(C)(C)O3)c2N)c1 (configuration not stated)	-4.06
COc1coc(C(=O)Nc2ccncc2)cc1=O	-14.4
C1CC(CN2CC[C@@H]3O[C@@H](c4nnc(C5CC5)o4)C[C@H]3C2)CCO1	5.35
CC[C@@H]1N(Cc2ccccn2)CCC[C@]12CCC(=O)N2CCOC	8.01
Cc1ccc(N2CCOCC3(CCCN(c4ncc(F)cn4)C3)C2)nn1 (configuration not stated)	-123
O=S(=O)(NCC1(O)CCOc2ccccc21)c1cccs1 (configuration not stated)	-16.8
COCCCNC(=O)Cn1c(-c2cccc(Cl)c2)nc(C)cc1=O	-8.41
Cn1nccc1C(=O)NCCN1CCC(O)(c2ccc(F)cc2)CC1	1.09
NC(=O)c1cnn2c(C3CCN(CCO)CC3)ccnc12	0.695
CN1CCC(NC(=O)C2CN(c3cncnc3)CCO2)CC1 (configuration not stated)	-32.5
CCc1nnc(Nc2cccc(C3CCN(CC4CC4)CC3)n2)s1	-26.8
Cc1ccc(=O)n(CC2(O)CCN(Cc3cnc(N(C)C)nc3)CC2)n1	-26
Cc1ncc(CNC(=O)CCOc2ccccc2)c(C2CCCN2C)n1 (configuration not stated)	-1.03
O=C(O)c1cc(Br)cnc1OCC1CC1	6.43
CCc1ccccc1OCC(=O)Nc1ccnc(OCCN(C)C)c1	17.8
CN(c1cccnc1N1CCCC1)S(=O)(=O)c1cccs1	20.4
CNC(=O)Cc1ccc(NC(=O)NCC(C)c2ncc(C)s2)cc1 (configuration not stated)	-14.4

Structure (SMILES)	cytotoxicity at 10 µM [%]
COc1ccc(CNC(c2cccc(F)c2)c2cnn(C)c2)cc1 (configuration not stated)	4.91
CCCC(O)CNc1cncc(Br)c1 (configuration not stated)	22.2
CCOc1ncccc1CNS(=O)(=O)c1ccc2c(c1)CCO2	7.95
Cc1nnc(NC(=O)NCc2ccc(N3CCNC(=O)C3)cc2)s1	-1.26
O=C(CCc1ccsc1)NCC1CCN(Cc2cccs2)CC1	12.9
Cc1ccc(S(C)(=O)=O)cc1C(=O)N(C)Cc1ccco1	0.0194
Cc1ccc(CNC(=O)NC2CCCN(c3ncccn3)C2)n1C (configuration not stated)	5.23
CN(CCc1ccncc1)C1CCCN(Cc2noc(C3CC3)n2)C1 (configuration not stated)	8.66
Cc1nn(C)c(N2CCOCC2)c1CNC(c1ccccc1)C1CC1 (configuration not stated)	4.45
CCS(=O)(=O)N1CCC(Oc2ccc(C#N)cc2)CC1	16.8
Cc1cc(F)ccc1N1CCCC(NC2CCSCC2)C1=O (configuration not stated)	1.07
CCCS(=O)(=O)N(C)C(=O)CCc1ccccc1	4.83
OC(COCc1ccco1)CSc1nnc2ccccn12 (configuration not stated)	3.55
COc1cccc(S(=O)(=O)CCNC(C)Cn2cccn2)c1 (configuration not stated)	-3.34
CNC(=O)COc1ccccc1CNCc1c(C)noc1C	2.32
O=C(NCCCOCC1CC1)Nc1ccc(F)cc1	3.09
CCOCCNC(=O)c1ccc(OC)cc1I	6.53
Cc1cc(C)c(CNc2ncnc3ccccc23)c(=O)[nH]1	17.6
Cc1cnc(NC2CCN(CC(=O)Nc3ccccc3)CC2)nc1C	-5.47
CCOCCn1nnc(C2(NC(=O)c3ccccc3)CCCC2)n1	21.9
Cc1cc(C)n(CC(=O)N2CCC(c3nc(C)no3)CC2)n1	1.2
CC(C1CC1)N(C(=O)NCCCn1nc2ccccn2c1=O)C1CC1 (configuration not stated)	-21.4
Cn1cc(-c2ncnc3c2CCN(C(=O)c2cscn2)CC3)cn1	1.15

Structure (SMILES)	cytotoxicity at 10 µM [%]
CCOCC1CN(C(=O)c2cccs2)Cc2cnn(CC3CC3)c21 (configuration not stated)	-1
c1ccc(CN2CCc3ncnc(-c4cncnc4)c3CC2)nc1	-68.3
CC[C@H](CO)NC(=O)c1coc(COc2ccccc2F)n1	5.21
O=C(c1ccc(-c2ccsc2)nc1)N1CCCN(C2CCCCC2)CC1	6.67
CN1CC2(CCN(C(=O)c3cc(-n4cccn4)ccc3Cl)CC2)OC1=O	2.3
Cc1ncsc1CCC(=O)N(C)Cc1nc2ccccc2n1C	-143
Cn1nccc1C(=O)N1CCN(C(=O)C2CC2)[C@@H]2CS(=O)(=O)C[C@@H]21	3.11
O=C(O)[C@H]1C[C@H](C(=O)NC2CC2)CN(Cc2ccc(-c3cc[nH]n3)s2)C1	2.89
COc1cccc2c1OCC(Cc1cnc(N)c(C)c1)C2 (configuration not stated)	3.36
CCN(Cc1ccncc1)Cc1c[nH]nc1-c1ccc(F)cc1	-5.83
Cc1nc(C(=O)N(Cc2c(C)nn(C)c2C)C(C)C)cs1	3.57
Cc1nc(C)n(CC(C)C(=O)N2CCC(CN3CCOCC3)CC2)n1 (configuration not stated)	0.635
CCc1nn(C)c(Cl)c1CN1C[C@H](NC(=O)CCO)[C@@H](C(C)C)C1	11.1
O=C(C1CC1)N1CCN(C(=O)CSc2ccccn2)[C@H]2CS(=O)(=O)C[C@H]21	-24.6
CC(C)[C@@H]1CN(CCOc2ccc(Cl)cc2)C[C@H]1NS(C)(=O)=O	-52.4
COCc1noc(CN2C(=O)OC[C@@H]2C(C)C)n1	-11.8
Cc1nnc(SCCNC(=O)Cn2cnc3ccccc3c2=O)s1	4.79
O=C(Cc1c[nH]c2ccccc12)NCC1CCN(Cc2c[nH]cn2)C1 (configuration not stated)	2.34
CCOCC(O)c1nc2c([nH]1)CC(C)(C)CNC2=O (configuration not stated)	4.71
CCc1cnc(N)nc1NCCCn1nc(C)nc1C	-1.37
Cc1ccc(C(=O)N2CCC3(CCC(=O)N(CCN(C)C)C3)CC2)nc1	-1.62
COCCCC1(CO)CCCN(CCc2ccccc2)C1 (configuration not stated)	-9.99
CCn1nccc1C(=O)NC(Cn1cccn1)C(C)(C)C (configuration not stated)	-9.24

Structure (SMILES)	cytotoxicity at 10 µM [%]
O=C(c1cc[nH]n1)N1CCCC(c2cccc(-n3ccnc3)n2)C1 (configuration not stated)	6.88
CCc1ccsc1C(=O)NCCn1nc2ccccn2c1=O	-12.2
c1cnn(CC2CCCCN2c2ncnc3ccsc23)c1 (configuration not stated)	-13.9
Cc1cc(NC(=O)CN2CCN(c3nccs3)C(C)C2)on1 (configuration not stated)	-5.35
Cc1n[nH]c(C)c1NC(=O)CN1CCN(c2nccs2)C(C)C1 (configuration not stated)	-17.6
Cc1cnn(C2CCCN(C(=O)c3cccc(-n4cnnn4)c3)C2)c1 (configuration not stated)	-8.77
CCCNC(=O)CCOc1cccc(F)c1	4.75
Cc1nc(C2CCCN(C(=O)c3c[nH]c(C(C)C)n3)C2)no1 (configuration not stated)	-7.52
NC(=O)C1CCN(C(=O)CCCc2nnc(-c3ccccc3)o2)C1 (configuration not stated)	-19.8
Cc1ncsc1C(=O)NC1CCN(CCC#N)CC1	-8.87
Cc1nnc(NC(=O)CN2CCc3c(nc(C4CC4)n3C)C2)s1	-8.51
O=C(NCCOCC(F)(F)F)c1ccc(-c2ccccc2)[nH]c1=O	-13.9
CC(C)c1nccn1C1CCCN(C(=O)C2=NN(C)C(=O)CC2)C1 (configuration not stated)	-24.6
CC(Cn1cccn1)NC(=O)N1CCCN(Cc2cccs2)CC1 (configuration not stated)	-13.5
COc1ccc(NC(=O)N2CCCC2c2ccncc2)cn1 (configuration not stated)	0.165
Cc1cc(C[S+]([O-])CC(=O)Nc2c(C)cccc2C)no1 (configuration not stated)	-9.65
Cc1nn(C)c(N2CCOCC2)c1CNC(c1cccs1)C(C)C (configuration not stated)	-2.53
CC(C)Oc1cccc(CNC(=O)NC(C)(C(=O)O)c2ccco2)c1 (configuration not stated)	-2.77
CCCNC(=O)CN1CCC(C(=O)Nc2cnn(CC)c2)CC1	-2.04
Cc1cc(C)n(CC2CCCN2C(=O)c2cnn(C)c2C2CC2)n1 (configuration not stated)	-0.489
COc1cc(CNC(=O)CNc2cc(Cl)ccc2OC)ccn1	-8.92
CCC1c2ccsc2CCN1C(=O)NCc1ccccn1 (configuration not stated)	-4.51
O=C1C(NCc2nnc3n2CCCC3)CCN1c1ccccc1 (configuration not stated)	-11.2

Structure (SMILES)	cytotoxicity at 10 µM [%]
Cc1cc(C)c(CNC(=O)NCC2CCCN2C)c(=O)[nH]1 (configuration not stated)	-2.14
COCC(=O)NC(C)Cc1cccc(Br)c1 (configuration not stated)	-8.21
CCc1nnc2n1CCN(CCS(=O)(=O)c1ccccc1)C2	-11.6
FC(F)(F)Cn1ccnc1CN1CCCC1c1noc(C2CC2)n1 (configuration not stated)	1.78
CN(Cc1nnc(C2CC2)o1)C1CCN(CCCc2cnn(C)c2)C1 (configuration not stated)	5.27
COCc1nc(C(=O)N2CCCC2c2ccccc2C)cs1 (configuration not stated)	4.28
Cc1cnn(CCC(=O)N2CCN(c3ncccc3Cl)CC2)c1	2.41
CC(O)CN1CCC(CNCc2cccc(Br)c2)CC1 (configuration not stated)	-12.1
CN(C)C(=O)c1ccc(CNC(=O)NCCN(C)C2CCCC2)cc1	-5.58
COCCc1noc(CN2CCOC(Cn3nc(C)cc3C)C2)n1 (configuration not stated)	-6.66
Cc1ncsc1C(=O)N1CCCN(Cc2cscn2)CC1	-9.67
COc1cccc(CCC(=O)N2CCC[C@@H](N)[C@@H]2c2ccccc2F)c1	8.3
Cc1ccc(CN2CCC(O)(Cn3nc(-c4cccs4)oc3=O)CC2)o1	8.52
NCC1CCC(c2c(C(N)=O)sc3ccccc23)CC1 (configuration not stated)	1.52
Cn1cc(CN2CCn3cc(CNC(=O)C4CCC4)nc3C2)cn1	-6.66
O=C1[C@H]2CN(Cc3cccs3)C[C@H]2CN1c1ccsc1	-79
CC(=O)N1CCC2(CC1)COC(COCc1ccccn1)C2 (configuration not stated)	-114
CN(C)CCn1c2c(ccc1=O)CC(NC(=O)c1cnccn1)CC2 (configuration not stated)	-2.4
O=C(c1ccncc1)N1CCC2(CC1)CCN(Cc1ccccn1)C2=O	-3.18
O=C(c1ccco1)N1C2CCC(O)(CC2)C1CO (configuration not stated)	6.88
